This note sets out measurements from ChEMBL document CHEMBL2029334 (Bioorg Med Chem Lett, 2012).

pIC50: −log10 of the molar value. Activity calls are given as the source filed them. The rule behind the calls is not given here.

The subject of series [1] is Plasma. Put plainly: Tmax in rat plasma assessed as 9H-fluoren-9-ol at 116 mg/kg, ip. Format: ADME, organism-based. Also noted: dose 116 mg/kg, route intraperitoneal. The settings on record: in vivo. In a few lines:
(§1)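 Rats received the parent compound at 116 mg/kg ip in 0.5% methylcellulose/0.2% Tween 80. The metabolite was measured in plasma and brain over time. Cmax is given in ng/g, Tmax in h, and AUC0-t in ng h/g. Values are mean ± SEM, n = 3.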

Series [2] has as its system Brain. Description: Cmax in rat brain assessed as 9H-fluoren-9-ol at 116 mg/kg, ip. Format: ADME, organism-based. Also noted: dose 116 mg/kg, route intraperitoneal. As to conditions: in vivo. The gist of the method:
as §1

Series [3] relates to Brain. Description: Tmax in rat brain assessed as 9H-fluoren-9-ol at 116 mg/kg, ip. Type of series: ADME, organism-based. Set-up: dose 116 mg/kg, route intraperitoneal. As to conditions: in vivo. The gist of the method:
as §1

The test system of series [4] is Plasma. Put plainly: Cmax in rat plasma assessed as 9H-fluoren-9-ol at 116 mg/kg, ip. Set-up: dose 116 mg/kg, route intraperitoneal. Type of series: ADME, organism-based. As to conditions: in vivo. The gist of the method:
as §1

In series [5] the test system is Plasma. Description: AUC (0 to t) in rat plasma assessed as 9H-fluoren-9-ol at 116 mg/kg, ip. Type of series: ADME, organism-based. Set-up: dose 116 mg/kg, route intraperitoneal. The settings on record: in vivo. In a few lines: as §1
Series [6] has as its target Sodium-dependent dopamine transporter (Rattus norvegicus, UniProt P23977). Put plainly: Displacement of 3H-WIN-35428 from DAT in rat striata after 120 mins. (Displacement assays read how much labelled ligand stays bound in the presence of the test substance.)
For series [7], the system named is Rattus norvegicus. Put plainly: Wake promoting activity in rat assessed as total time awake at 100 mg/kg, ip over a period of 3 hrs after dosing. Format: functional. As to conditions: route intraperitoneal.
Series [8] has as its system Brain. Description: AUC (0 to t) in rat brain assessed as 9H-fluoren-9-ol at 116 mg/kg, ip. Format: ADME, organism-based. Set-up: dose 116 mg/kg, route intraperitoneal. As to conditions: in vivo. In a few lines: as §1
Series [9] concerns Brain. Put plainly: AUC (0 to t) in rat brain assessed as 9H-fluoren-9-one at 116 mg/kg, ip. Type of series: ADME, organism-based. Set-up: dose 116 mg/kg, route intraperitoneal. The settings on record: in vivo. The gist of the method: as §1
The subject of series [10] is Plasma. Description: Tmax in rat plasma assessed as 9H-fluoren-9-one at 116 mg/kg, ip. Type of series: ADME, organism-based. Set-up: dose 116 mg/kg, route intraperitoneal. The settings on record: in vivo. The gist of the method: as §1
Series [11] has as its system Brain. Description: Cmax in rat brain assessed as 9H-fluoren-9-one at 116 mg/kg, ip. Type of series: ADME, organism-based. Set-up: dose 116 mg/kg, route intraperitoneal. The settings on record: in vivo. In a few lines:
as §1

The test system of series [12] is Plasma. Put plainly: Cmax in rat plasma assessed as 9H-fluoren-9-one at 116 mg/kg, ip. Format: ADME, organism-based. Also noted: dose 116 mg/kg, route intraperitoneal. The settings on record: in vivo. The gist of the method: as §1
For series [13], the system named is Plasma. Put plainly: AUC (0 to t) in rat plasma assessed as 9H-fluoren-9-one at 116 mg/kg, ip. Format: ADME, organism-based. Set-up: dose 116 mg/kg, route intraperitoneal. The settings on record: in vivo. The gist of the method: as §1
Series [14] deals with Brain. Put plainly: Tmax in rat brain assessed as 9H-fluoren-9-one at 116 mg/kg, ip. The settings on record: in vivo. Set-up: dose 116 mg/kg, route intraperitoneal. Type of series: ADME, organism-based. In a few lines: as §1
Series [15] is filed under the species Canis familiaris. Put plainly: Wake promoting activity in dog. The settings on record: Canis lupus familiaris. Type of series: functional, organism-based.
Series [16] addresses Cytochrome P450 2C19 (Homo sapiens, UniProt P33261). Put plainly: Inhibition of CYP2C19. Type of series: ADME.
The target of series [17] is CYP2C19 (Homo sapiens, UniProt P33261). Put plainly: Inhibition of CYP2C19 at 10 uM. Type of series: ADME.
Series [18] has as its system Rattus norvegicus. Description: Wake promoting activity in rat assessed as total time awake at 30 mg/kg, ip over a period of 3 hrs after dosing. Format: functional. As to conditions: route intraperitoneal.
Series [19] can be described thus: Cmax in rat plasma at 116 mg/kg, ip. Format: ADME, organism-based. Also noted: dose 116 mg/kg, route intraperitoneal.
The nature of series [20]: Tmax in rat brain at 116 mg/kg, ip. Format: ADME, organism-based. Set-up: dose 116 mg/kg, route intraperitoneal.
Series [21] in a line: Tmax in rat plasma at 116 mg/kg, ip. Format: ADME, organism-based. Set-up: dose 116 mg/kg, route intraperitoneal.
Series [22] concerns Brain. Put plainly: AUC (0 to t) in rat brain at 116 mg/kg, ip. Type of series: ADME, organism-based. Set-up: dose 116 mg/kg, route intraperitoneal. The settings on record: in vivo.
Series [23] can be described thus: Cmax in rat brain at 116 mg/kg, ip. Type of series: ADME, organism-based. Set-up: dose 116 mg/kg, route intraperitoneal.
Series [24] relates to Plasma. Put plainly: AUC (0 to t) in rat plasma at 116 mg/kg, ip. Type of series: ADME, organism-based. Also noted: dose 116 mg/kg, route intraperitoneal. As to conditions: in vivo.
Series [25] has as its target Cytochrome P450 3A4 (Homo sapiens, UniProt P08684). Put plainly: Inhibition of CYP3A4. Format: ADME.
For series [26], the system named is Plasma. Description: Plasma concentration in human at efficacious dose. Type of series: ADME, cell-free.
In series [27] the target is Cytochrome P450 2D6 (Homo sapiens, UniProt P10635). Put plainly: Inhibition of CYP2D6. Type of series: ADME.
Chain of Cytochrome P450 2D6 (P10635 whole entry): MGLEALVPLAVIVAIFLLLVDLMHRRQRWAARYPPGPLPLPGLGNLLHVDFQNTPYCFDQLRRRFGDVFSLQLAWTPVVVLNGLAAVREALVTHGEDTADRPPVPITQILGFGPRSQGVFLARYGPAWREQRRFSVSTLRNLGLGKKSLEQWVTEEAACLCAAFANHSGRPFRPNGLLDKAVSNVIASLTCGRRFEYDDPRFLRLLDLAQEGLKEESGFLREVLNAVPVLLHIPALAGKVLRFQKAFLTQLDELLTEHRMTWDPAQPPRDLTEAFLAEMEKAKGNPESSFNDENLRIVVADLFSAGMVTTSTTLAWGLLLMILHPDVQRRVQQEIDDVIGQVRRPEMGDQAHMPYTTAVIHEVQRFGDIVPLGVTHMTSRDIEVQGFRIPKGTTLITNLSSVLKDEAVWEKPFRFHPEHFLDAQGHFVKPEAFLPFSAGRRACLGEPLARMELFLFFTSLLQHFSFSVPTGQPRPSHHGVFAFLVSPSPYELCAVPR

Chain of Sodium-dependent dopamine transporter (P23977 whole entry): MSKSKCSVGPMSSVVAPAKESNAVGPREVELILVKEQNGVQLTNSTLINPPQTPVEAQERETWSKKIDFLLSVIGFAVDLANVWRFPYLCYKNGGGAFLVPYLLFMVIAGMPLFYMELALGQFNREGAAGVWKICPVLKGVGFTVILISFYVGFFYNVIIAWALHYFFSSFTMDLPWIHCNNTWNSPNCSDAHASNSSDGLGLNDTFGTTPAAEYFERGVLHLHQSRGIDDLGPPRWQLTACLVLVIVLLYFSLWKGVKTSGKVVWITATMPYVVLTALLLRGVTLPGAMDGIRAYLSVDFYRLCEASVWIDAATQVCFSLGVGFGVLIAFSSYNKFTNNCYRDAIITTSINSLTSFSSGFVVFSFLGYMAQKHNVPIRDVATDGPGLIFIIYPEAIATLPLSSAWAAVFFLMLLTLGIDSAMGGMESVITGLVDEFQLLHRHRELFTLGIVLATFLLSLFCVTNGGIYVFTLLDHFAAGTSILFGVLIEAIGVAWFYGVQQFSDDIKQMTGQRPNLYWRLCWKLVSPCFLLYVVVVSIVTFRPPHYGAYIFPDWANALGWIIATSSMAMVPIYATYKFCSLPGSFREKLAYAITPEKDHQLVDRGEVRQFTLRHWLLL
Chain of Cytochrome P450 2C19 (P33261 whole entry): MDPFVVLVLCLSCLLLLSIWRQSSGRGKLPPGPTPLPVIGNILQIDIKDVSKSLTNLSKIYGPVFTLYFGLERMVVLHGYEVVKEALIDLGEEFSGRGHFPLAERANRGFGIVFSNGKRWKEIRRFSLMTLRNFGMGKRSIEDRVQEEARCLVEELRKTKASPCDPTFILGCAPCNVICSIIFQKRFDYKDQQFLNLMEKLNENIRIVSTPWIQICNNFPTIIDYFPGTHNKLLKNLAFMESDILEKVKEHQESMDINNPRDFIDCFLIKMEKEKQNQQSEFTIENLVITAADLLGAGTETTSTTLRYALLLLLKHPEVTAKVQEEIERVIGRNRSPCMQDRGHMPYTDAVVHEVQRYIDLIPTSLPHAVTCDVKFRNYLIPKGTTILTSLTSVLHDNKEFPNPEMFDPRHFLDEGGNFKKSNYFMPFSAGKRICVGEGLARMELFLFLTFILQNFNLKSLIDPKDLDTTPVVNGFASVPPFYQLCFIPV
Chain of CYP2C19 (P33261 whole entry): as above
Chain of Cytochrome P450 3A4 (P08684 whole entry): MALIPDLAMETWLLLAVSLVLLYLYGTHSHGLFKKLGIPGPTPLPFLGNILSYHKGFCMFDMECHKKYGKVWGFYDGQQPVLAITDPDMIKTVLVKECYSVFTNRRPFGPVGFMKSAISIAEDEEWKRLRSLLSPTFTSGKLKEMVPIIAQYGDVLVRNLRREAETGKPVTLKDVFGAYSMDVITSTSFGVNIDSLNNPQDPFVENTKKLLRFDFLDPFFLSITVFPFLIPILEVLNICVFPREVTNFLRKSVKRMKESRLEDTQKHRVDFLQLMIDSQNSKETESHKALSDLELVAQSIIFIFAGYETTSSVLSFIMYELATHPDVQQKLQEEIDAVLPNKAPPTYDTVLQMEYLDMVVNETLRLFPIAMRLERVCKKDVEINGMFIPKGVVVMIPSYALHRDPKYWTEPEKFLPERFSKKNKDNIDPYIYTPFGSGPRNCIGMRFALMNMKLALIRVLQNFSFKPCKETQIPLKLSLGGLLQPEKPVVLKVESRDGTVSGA

What is called Tmax is the time at which the peak concentration occurs. The Cmax is the peak of the concentration-time curve. In general, pIC50 refers to the negative decadic logarithm of the IC50, by convention in mol/L. High values mean a small IC50, low ones a large IC50. Regarding `OC1c2ccccc2-c2ccccc21`, the values for the Tmax in series [1] and in [3] were 120 min and 48 min, respectively. Further, the Cmax in series [2] worked out at 4384 ng/g; in series [4], 263 ng/g. Also, the AUCt in series [5] is 1081 ng·h/g; in series [8], 11639 ng·h/g. In [6], the pIC50 was 5.05. Also, in series [7], the Time turned out to be 163 min.

Take `O=C1c2ccccc2-c2ccccc21`: the AUCt in series [9] turned out to be 2349 ng·h/g; in series [13], 939 ng·h/g. Further, the time of peak concentration (Tmax) turned out to be 72 min in series [10] and 48 min in series [14]. Besides, the maximum concentration (Cmax) in [11] stood at 971 ng/g; in series [12], 255 ng/g.

As for `C[C@H](NC(=O)C[S+]([O-])C1c2ccccc2-c2ccccc21)C(N)=O` (mixture of isomers), in series [15], the result was inactive. Also, the pIC50 in series [16] and in [6] was less than 4.00 in each case. Besides, the Time in series [7] is 151 min.

For the molecule `NC(=O)[C@H](CO)NC(=O)C[S+]([O-])C1c2ccccc2-c2ccccc21` (mixture of isomers), the outcome in [15] was inactive. For the same molecule, the negative-log IC50 (pIC50) in series [16] and in [6] was less than 4.00 each time. Besides, the Time in series [7] is on record as 136 min.

As to `NC(=O)[C@@H]1CCCN1C(=O)C[S+]([O-])C1c2ccccc2-c2ccccc21` (mixture of isomers), the outcome in [15] was inactive. Also, the pIC50 in series [16] and in series [6] was less than 4.00 each time. For the same molecule, the Time in [7] was determined as 169 min.

As for `NC(=O)C[S+]([O-])C1c2ccccc2-c2ccccc21` (racemic), the result in [15] was inactive. Further, the negative-log IC50 (pIC50) in series [16] and in [6] was less than 4.00 each time. For the same molecule, in series [7], the Time came out at 116 min.

The inhibition is the drop in the measured response relative to a control, in per cent. Read a high inhibition as strong suppression. `CC1([S+]([O-])CC(N)=O)c2ccccc2-c2ccccc21` (racemic) yielded an inhibition at 10 µM in series [17] of 26%. This molecule also had a pIC50 in series [6] of less than 4.00. Further, the Time in series [7] was determined as 71 min.

In turn, `CNC(=O)C[S+]([O-])C1c2ccccc2-c2ccccc21` (racemic) showed an inhibition at 10 µM in series [17] of 48%. Further, the result in [15] was inactive. In [6], this molecule had a pIC50 of less than 4.00. Besides, the Time in series [7] worked out at 83 min.

With `O=C(C[S+]([O-])C1c2ccccc2-c2ccccc21)NCCO` (racemic), in [15], the outcome was inactive. In addition, the pIC50 in [16] and in series [6] was less than 4.00 throughout. Also, the Time in series [7] is recorded as 167 min.

`CCN(CC)C(=O)C[S+]([O-])C1c2ccccc2-c2ccccc21` (racemic): the outcome in [15] was inactive. Also, the pIC50 in series [16] and in series [6] was less than 4.00 in each case. In addition, the Time in series [7] turned out to be 99 min.

Take `O=C(C[S+]([O-])C1c2ccccc2-c2ccccc21)N1CCOCC1` (racemic): the inhibition at 10 µM in series [17] was 30%. For the same molecule, in [15], the outcome was inactive. Besides, in series [6], the pIC50 was less than 4.00. Moreover, the Time in series [18] was 158 min.

Regarding `O=C(C[S+]([O-])C1c2ccccc2-c2ccccc21)N1CCNCC1` (racemic), in series [15], the outcome was inactive. The pIC50 in series [16] and in [6] was less than 4.00 in each case. The Time in series [18] is listed as 119 min.

`CC(=O)N1CCN(C(=O)C[S+]([O-])C2c3ccccc3-c3ccccc32)CC1` (racemic): the peak concentration (Cmax) in [19] came out at 6290 ng/g; in [23], 416 ng/g. Also, the Tmax in series [20] and in series [21] was 48 min throughout. Further, the outcome in series [15] was inactive. The pIC50 in [16] and in series [6] was less than 4.00 throughout. Moreover, the AUCt in series [22] is 295 ng·h/g; in series [24] it was 7501 ng·h/g. Also, the Time in series [18] worked out at 146 min.

Take `NC(=O)CNC(=O)C[S+]([O-])C1c2ccccc2-c2ccccc21` (racemic): the result in series [15] was inactive. Further, the pIC50 in series [16] and in series [6] was less than 4.00 in each case. The Time in series [7] is reported as 140 min.

Regarding `NC(=O)C[S+]([O-])C(c1ccccc1)c1ccccc1` (racemic) [MODAFINIL], the “inhibition (INH)” value in series [25] and in [27] was “Not Active” in each case. In series [26], this molecule displayed a concentration greater than 30 µM. In series [15], the result was inactive. Also, in series [7], the Time was found to be 117 min.
